This note sets out measurements from ChEMBL document CHEMBL5214977, “Discovery and Optimization of Quinoline Analogues as Novel Potent Antivirals against Enterovirus D68” (J Med Chem, 2022).

The structures appear in SMILES notation.

One data set deals with enterovirus D68. The experiment in a line: Antiviral activity against Enterovirus-D68 STL-2014-12 infected in human RD cells assessed as reduction in virus induced cytopathic effect by measuring ATP level incubated for 72 hrs by cell titer-glo luminescent cell viability assay. In kind it is functional, organism-based. As to conditions: Enterovirus D, STL-2014-12, RD, 72 h. The method in brief: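 RD cells seeded at 1.5 × 10^4/well and grown 24 h, then given 100 TCID50 virus plus compound in 3-fold dilutions (0.01–200 μM). DMSO control. Incubated 37 °C for 72 h; ATP read by CellTiter-Glo luminescence and normalized to uninfected and infected controls. EC50 is the concentration giving 50% CPE reduction. Strains: STL-2014-12, US/KY/14-18953, US/MO/14-18947, Fermon.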
For orientation: Protection from cytopathic effect is a common read-out in antiviral testing.

A short description of data set [1]: Selectivity index, ratio of CC50 for human RD cells to EC50 for Enterovirus-D68 STL-2014-12 infected in human RD cells to. In kind it is toxicity, cell-based. Particulars: for selectivity ratio: RD cells, read-out: Ratio CC50/EC50. The method in brief:
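EC50 came from a CPE reduction assay. RD cells (1.5 × 10^4 per well, grown 24 h) were infected with 100 TCID50 of the named strain and given 3-fold dilutions from 0.01 to 200 μM. After 72 h at 37 °C, ATP was read by CellTiter-Glo and normalized to infected and uninfected controls. CC50 came from uninfected cells under the same dilutions, 72 h and ATP readout. SI = CC50/EC50.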

Another data set has as its system RD. Nature of the data set: Cytotoxicity against human RD cells assessed as inhibition of cell viability by measuring ATP level incubated for 72 hrs by cell titer-glo luminescent cell viability assay. In kind it is functional. The method in brief: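 Uninfected RD cells seeded at 1.5 × 10^4/well and grown 24 h, then exposed to compound in 3-fold dilutions (0.01–200 μM), with DMSO as cell control. ATP read by CellTiter-Glo luminescence after 72 h; CC50 is the 50% cytotoxic concentration.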
For orientation: Cellular ATP, detected with luciferase, serves as a proxy for viable cell number.

For the compound `CCc1nc(-c2cnc3ccc(-c4ccc(NC(C)=O)cc4)cc3c2)no1`, in the data set with enterovirus D68, the EC50 is 330 nM. Moreover, in data set [1], the selectivity ratio is over 22. Moreover, the CC50 in the data set on RD is over 7400 nM.
For `CCCc1ccc(-c2ccc3ncc(-c4noc(C)n4)cc3c2)cc1` the same measures were 780 nM, over 10 and over 7400 nM.
In the case of `CCc1nc(-c2cnc3ccc(-c4ccc(F)cc4)cc3c2)no1`, the EC50 in the data set with enterovirus D68 is 330 nM. The selectivity ratio in data set [1] is over 22. Besides, the CC50 with RD was over 7400 nM.
The matching figures for `FC(F)(F)c1nc(-c2cnc3ccc(-c4ccc(Cl)cc4)cc3c2)no1`: 24300 nM, over 8 and over 200000 nM.
Take `CC(C)c1ccc(-c2ccc3ncc(-c4noc(C(F)(F)F)n4)cc3c2)cc1`: the EC50 in the data set with enterovirus D68 turned out to be 5080 nM. Also, the selectivity ratio in data set [1] was over 39. Besides, the CC50 with RD was over 200000 nM.
For `CCc1nc(-c2cnc3ccc(-c4ccc(OC)cc4)cc3c2)no1`, the EC50 in the data set with enterovirus D68 is 190 nM. Further, the selectivity ratio in data set [1] was over 13. Further, the CC50 in the data set on RD was over 2500 nM.
For `Cc1nc(-c2cnc3ccc(-c4ccc(N)nc4)cc3c2)no1`, the EC50 in the data set with enterovirus D68 came to 510 nM. Further, the selectivity ratio in data set [1] is over 15. In addition, the CC50 with RD is over 7400 nM.
As to `CCOC(=O)c1cnc2ccc(-c3ccccc3)cc2c1`, in the data set with enterovirus D68, the EC50 worked out at 900 nM. Moreover, in data set [1], the selectivity ratio is over 8. Further, in the data set with RD, the CC50 is over 7400 nM.
As to `Nc1ccc(-c2ccc3ncc(-c4noc(C(F)(F)F)n4)cc3c2)cn1`, the EC50 with enterovirus D68 was found to be 180 nM. Also, in data set [1], the selectivity ratio is over 14. Further, in the data set with RD, the CC50 was over 2500 nM.
The matching figures for `CCCc1ccc(-c2ccc3ncc(C(=O)OCC)cc3c2)cc1`: 1290 nM, over 6 and over 7400 nM.
The matching figures for `CCc1nc(-c2cnc3ccc(-c4ccccc4)cc3c2)no1`: 170 nM, over 44 and over 7400 nM.
Turning to `CCOC(=O)c1cnc2ccc(-c3ccc(C(C)C)cc3)cc2c1`, in the data set on enterovirus D68, the EC50 was 1050 nM. Further, the selectivity ratio in data set [1] is over 2. Moreover, the CC50 in the data set with RD was over 7400 nM.
For `CC(C)(C)c1nc(-c2cnc3ccc(-c4ccc(N)cc4)cc3c2)no1` the same measures were 4220 nM, over 2 and over 7400 nM.
As to `Cc1ccc(-c2ccc3ncc(-c4noc(C)n4)cc3c2)cc1`, in the data set with enterovirus D68, the EC50 was 570 nM. Also, the selectivity ratio in data set [1] is over 13. For the same compound, the CC50 with RD was over 7400 nM.
With `CCCc1ccc(-c2ccc3ncc(-c4noc(CC)n4)cc3c2)cc1`, in the data set with enterovirus D68, the concentration giving a half-maximal response (EC50) was 530 nM. In data set [1], the selectivity ratio is over 14. Moreover, the CC50 in the data set with RD is over 7400 nM.
On to `Cc1ccc(-c2ccc3ncc(-c4noc(C(F)(F)F)n4)cc3c2)cc1`, for which, in the data set with enterovirus D68, the EC50 was 450 nM. The selectivity ratio in data set [1] was over 49. Further, the half-maximal cytotoxic concentration (CC50) in the data set on RD is over 22200 nM.
Consider `CCc1nc(-c2cnc3ccc(-c4ccc(N5CCOCC5)cc4)cc3c2)no1`, for which the EC50 in the data set with enterovirus D68 was found to be 11800 nM. In data set [1], the selectivity ratio is over 17. The CC50 with RD is over 200000 nM.
The matching figures for `FC(F)(F)c1nc(-c2cnc3ccc(-c4ccccc4)cc3c2)no1`: 750 nM, over 30 and over 22200 nM.
For `CCCCc1ccc(-c2ccc3ncc(-c4noc(CC)n4)cc3c2)cc1`, the EC50 with enterovirus D68 turned out to be 180 nM. Also, the selectivity ratio in data set [1] was over 41. In addition, the CC50 with RD is over 7400 nM.
Take `Fc1ccc(-c2ccc3ncc(-c4noc(C(F)(F)F)n4)cc3c2)cc1`: in the data set with enterovirus D68, the EC50 came out at 1220 nM. Further, the selectivity ratio in data set [1] is over 6. In the data set with RD, the 50% cytotoxic concentration (CC50) is over 7400 nM.
Regarding `CCCCc1ccc(-c2ccc3ncc(-c4noc(C)n4)cc3c2)cc1`, the EC50 with enterovirus D68 is 590 nM. Moreover, the selectivity ratio in data set [1] is over 4. The CC50 in the data set with RD is over 2500 nM.
On to `CCCCc1ccc(-c2ccc3ncc(-c4noc(C(F)(F)F)n4)cc3c2)cc1`, for which, in the data set on enterovirus D68, the concentration giving a half-maximal response (EC50) came out at 190 nM. For the same compound, in data set [1], the selectivity ratio is over 39. Besides, the CC50 with RD is over 7400 nM.
Regarding `CCOC(=O)c1cnc2ccc(-c3ccc(N)cc3)cc2c1`, the EC50 in the data set on enterovirus D68 was found to be 470 nM. The selectivity ratio in data set [1] was over 16. Further, the CC50 in the data set on RD was over 7400 nM.
Take `FC(F)(F)c1nc(-c2cnc3ccc(-c4ccc(N5CCOCC5)cc4)cc3c2)no1`: the 50% effective concentration (EC50) in the data set with enterovirus D68 was found to be 33900 nM. The selectivity ratio in data set [1] is over 1. Also, in the data set with RD, the CC50 was over 22200 nM.
For `CCc1nc(-c2cnc3ccc(-c4cccc(N)c4)cc3c2)no1`, the EC50 with enterovirus D68 worked out at 170 nM. The selectivity ratio in data set [1] is over 44. The CC50 in the data set with RD was over 7400 nM.
Take `CCc1nc(-c2cnc3ccc(-c4ccc(N)cc4)cc3c2)no1`: the EC50 in the data set with enterovirus D68 is 100 nM. Also, in data set [1], the “Ratio CC50/EC50” value was over 25. Besides, in the data set on RD, the CC50 was over 2500 nM.
Consider `Cc1nc(-c2cnc3ccc(-c4ccccc4)cc3c2)no1`, for which the EC50 in the data set on enterovirus D68 was determined as 220 nM. In data set [1], the selectivity ratio was over 11. For the same compound, the CC50 with RD was over 2500 nM.
For `CCc1nc(-c2cnc3ccc(-c4ccc(O)cc4)cc3c2)no1`, in the data set with enterovirus D68, the EC50 stood at 190 nM. The selectivity ratio in data set [1] is over 13. For the same compound, the CC50 with RD was over 2500 nM.
For the compound `Cc1nc(-c2cnc3ccc(-c4ccc(O)cc4)cc3c2)no1`, the 50% effective concentration (EC50) in the data set on enterovirus D68 came to 460 nM. Further, in data set [1], the selectivity ratio is over 5. Besides, in the data set with RD, the CC50 was over 2500 nM.
For the compound `CC(C)c1nc(-c2cnc3ccc(-c4ccc(N)cc4)cc3c2)no1`, the concentration giving a half-maximal response (EC50) in the data set on enterovirus D68 was determined as 400 nM. The selectivity ratio in data set [1] was over 2. Besides, in the data set with RD, the CC50 is over 800 nM.
For `COc1ccc(-c2ccc3ncc(-c4noc(C)n4)cc3c2)cc1`, in the data set with enterovirus D68, the EC50 was 510 nM. In addition, in data set [1], the selectivity ratio was over 131. Further, in the data set with RD, the CC50 was over 66700 nM.
In the case of `CCCc1nc(-c2cnc3ccc(-c4ccc(N)cc4)cc3c2)no1`, in the data set with enterovirus D68, the EC50 stood at 410 nM. The selectivity ratio in data set [1] was over 2. For the same compound, the CC50 with RD is over 800 nM.
Take `CCOC(=O)c1cnc2ccc(-c3cccc(N)c3)cc2c1`: the EC50 in the data set with enterovirus D68 worked out at 6730 nM. Besides, the selectivity ratio in data set [1] is over 1. Further, the CC50 with RD was over 7400 nM.
Take `CCCCc1ccc(-c2ccc3ncc(C(=O)OCC)cc3c2)cc1`: in the data set on enterovirus D68, the EC50 was 850 nM. Besides, the selectivity ratio in data set [1] is over 9. Moreover, the CC50 in the data set on RD is over 7400 nM.
Regarding `CCc1ccc(-c2ccc3ncc(-c4noc(CC)n4)cc3c2)cc1`, the EC50 in the data set on enterovirus D68 was determined as 590 nM. The selectivity ratio in data set [1] is over 38. In the data set on RD, the cytotoxic concentration (CC50) is over 22200 nM.
The matching figures for `CN(C)c1ccc(-c2ccc3ncc(-c4noc(C(F)(F)F)n4)cc3c2)cc1`: 1350 nM, over 16 and over 22200 nM.
`Cc1nc(-c2cnc3ccc(-c4ccc(N)cc4)cc3c2)no1`: in the data set on enterovirus D68, the EC50 was 280 nM. Moreover, the selectivity ratio in data set [1] was over 9. Further, in the data set on RD, the CC50 was over 2500 nM.
For `CCc1nc(-c2cnc3ccc(-c4ccc(C)cc4)cc3c2)no1` the same measures were 610 nM, over 12 and over 7400 nM.
On to `CCc1nc(-c2cnc3ccc(-c4ccc(N)c(Cl)c4)cc3c2)no1`, for which, in the data set on enterovirus D68, the EC50 is 610 nM. The selectivity ratio in data set [1] is over 12. For the same compound, the CC50 in the data set with RD is over 7400 nM.
On to `CCOC(=O)c1cnc2ccc(-c3ccccc3N)cc2c1`, for which the EC50 in the data set on enterovirus D68 amounted to 6260 nM. Besides, in data set [1], the selectivity ratio is over 1. Moreover, the CC50 with RD is over 7400 nM.
Consider `CCc1ccc(-c2ccc3ncc(-c4noc(C)n4)cc3c2)cc1`, for which the EC50 with enterovirus D68 is 470 nM. In addition, the selectivity ratio in data set [1] was over 16. For the same compound, the CC50 in the data set with RD is over 7400 nM.
Turning to `CCCCc1nc(-c2cnc3ccc(-c4ccc(N)cc4)cc3c2)no1`, in the data set on enterovirus D68, the EC50 is 710 nM. Also, the selectivity ratio in data set [1] is over 3. The CC50 with RD is over 2500 nM.
Regarding `CCc1nc(-c2cnc3ccc(-c4ccc(N)nc4)cc3c2)no1`, the EC50 with enterovirus D68 amounted to 120 nM. Also, the selectivity ratio in data set [1] was over 555. Further, the CC50 in the data set on RD was over 66700 nM.
Take `CCc1nc(-c2cnc3ccc(-c4ccccc4N)cc3c2)no1`: in the data set with enterovirus D68, the EC50 was determined as 2350 nM. For the same compound, in data set [1], the selectivity ratio turned out to be 9. Moreover, the CC50 in the data set on RD was 2350 nM.
On to `CCc1nc(-c2cnc3ccc(-c4ccc(Cl)cc4)cc3c2)no1`, for which, in the data set with enterovirus D68, the EC50 was found to be 3020 nM. Also, the selectivity ratio in data set [1] was over 7. In addition, the CC50 in the data set on RD is over 22200 nM.

As usually defined, the EC50 is the concentration that produces a half-maximal response. What is called CC50 is the concentration at which the toxic effect on the cells reaches its halfway point.
